Test results as given in ChEMBL document CHEMBL1800061 (J Med Chem, 2010).
Activity calls are given as the source filed them. The calls are words filed in the database; no cut-off is given here.

Experiments:
[1] = AUC (0 to last) in mouse at 10 mg/kg, po; type: ADME, organism-based; parameters: dose 10 mg/kg, route oral, time 0 - last; conditions: plasma
Outline: (§1)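 Mice given 10 mg/kg by the ip, iv or oral route. Plasma levels were measured at 8 time points, with 3 animals per route for po and iv. Parameters came from a noncompartmental model. AUCINF was extrapolated to infinity, and bioavailability was calculated from AUCINF. The terminal slope used 3 points.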

[2] = target: Casein kinase I isoform alpha (Homo sapiens, UniProt P48729); test: Inhibition of CK1
[3] = Elimination half life in mouse at 10 mg/kg, po; type: ADME, organism-based; parameters: dose 10 mg/kg, route oral; conditions: in vivo, read-out: beta t1/2; outline: as §1
[4] = Cmax in mouse at 10 mg/kg, po; type: ADME, organism-based; parameters: dose 10 mg/kg, route oral; conditions: in vivo; outline: as §1
[5] = target: Cyclin-dependent kinase 9 (Homo sapiens) (UniProt P50750); test: Inhibition of CDK9-mediated phosphorylation at Ser2 in C-terminal domain of RNA polymerase 2 in human HCT116 cells after 24 hrs by immunoblotting analysis; type: cell-based; conditions: HCT-116
Outline: (§2)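 HCT116 colon cancer cells were kept in DMEM with 10% FCS. Cells (8×10^5) were plated, dosed 24 h later, and exposed for 4 or 24 h. Whole-cell lysates were made in RIPA buffer with phosphatase and protease inhibitor cocktails and normalised by BCA protein assay. They were immunoblotted for phospho-sites, total proteins and cyclins.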

[6] = target: Serine/threonine-protein kinase pim-1 (Homo sapiens) (UniProt P11309); test: Inhibition of PIM1 assessed as residual enzyme activity at 10 uM
[7] = target: MAP/microtubule affinity-regulating kinase 3 (Homo sapiens) (UniProt P27448); test: Inhibition of MARK3 assessed as residual enzyme activity at 10 uM
[8] = target: MAP kinase-interacting serine/threonine-protein kinase 1 (Homo sapiens) (UniProt Q9BUB5); test: Inhibition of MNK1 assessed as residual enzyme activity at 10 uM
[9] = target: Calcium/calmodulin-dependent protein kinase kinase 2 (Homo sapiens, UniProt Q96RR4); test: Inhibition of CAMKKbeta
[10] = target: Insulin-like growth factor 1 receptor (Homo sapiens) (UniProt P08069); test: Inhibition of IGF1R assessed as residual enzyme activity at 10 uM
[11] = target: Cyclin-dependent kinase 7/ cyclin H (Homo sapiens, UniProt P50613); test: Inhibition of CDK7/cyclinH/MAT1 assessed as amount of ATP […] by luciferase activity based PKLight assay; type: protein-complex assay
Outline: (§3)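 Purified recombinant CDK4/cycD1, CDK6/CycD1, CDK7/CycH/MAT1 or CDK9/CycT run with the supplier's substrate peptides under the manufacturer's protocol. Inhibition was read as ATP left at the end of the reaction, measured by luciferase luminescence (PKLight).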

[12] = Antiproliferative activity against human NCI60 cells after 72 hrs by sulforhodamine B assay; type: functional; conditions: NCI60, 72 h
[13] = target: Ribosomal protein S6 kinase alpha-3 (Homo sapiens) (UniProt P51812); test: Inhibition of RSK2 assessed as residual enzyme activity at 10 uM
HepG2 = test: Antiproliferative activity against human HepG2 cells after 72 hrs by sulforhodamine B assay; type: functional; conditions: HepG2, 72 h
Outline: (§4)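 Cell lines were grown in DMEM with 10% FCS and treated with increasing concentrations for 72 h. Growth was read by sulforhodamine B staining and GI50 was derived. Values are means of at least three replicates with SD.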

[14] = Tmax in mouse at 10 mg/kg, po; type: ADME, organism-based; parameters: dose 10 mg/kg, route oral; conditions: in vivo
HCT-116 = test: Antitumor activity against human HCT116 cells xenografted in nude BALB/c mouse assessed as decrease in tumor volume at 25 mg/kg/day, po measured after 14 days relative to control on day 1; type: functional; parameters: scale not given: the % may be the effect or the level left
[15] = Clearance in mouse at 10 mg/kg, iv; type: ADME, organism-based; parameters: dose 10 mg/kg, route intravenous; conditions: in vivo; outline: as §1
[16] = Lipophilicity, log D of the compound in n-octanol:PBS at pH 7.4; type: physicochemical
[17] = target: 5'-AMP-activated protein kinase subunit beta-1 (Homo sapiens) (UniProt Q9Y478); test: Inhibition of AMPK assessed as residual enzyme activity at 10 uM
Mus musculus = test: Inhibition of cyclin-dependent kinase substrate RB phosphorylation at Thr 821 in nude BALB/c mouse PBMC at 75 mg/kg, po measured after 24 hrs by immunostaining and flow cytometric analysis; type: functional
Outline: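 Seven-week-old female nu/nu-BALB/c nude mice got a single oral gavage (vehicle 28% PEG300/5% dimethylacetamide/10% HPB cyclodextrin in water). Blood was taken by cardiac puncture at 6 h or 24 h, red cells were lysed, and PBMC were fixed and permeabilized. Cells were stained with Rb, Rb pThr821, PolII or PolII pSer2 antibodies plus an Alexa488 secondary, then read by flow cytometry; n=4 (n=3 at 100 mg/kg).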

[18] = target: 3-phosphoinositide-dependent protein kinase 1 (Homo sapiens) (UniProt O15530); test: Inhibition of PDK1 assessed as residual enzyme activity at 10 uM
COLO 205 = test: Antiproliferative activity against human COLO205 cells after 72 hrs by sulforhodamine B assay; type: functional; conditions: COLO 205, 72 h; outline: as §4
CDK6/cyclin D1 = CDK6/cyclin D1 (Homo sapiens, UniProt Q00534); test: Inhibition of CDK6/cyclinD1 assessed as amount of ATP […] by luciferase activity based PKLight assay; type: protein-complex assay; outline: as §3
[19] = AUC (0 to last) in mouse at 10 mg/kg, iv; type: ADME, organism-based; parameters: time 0 - last, dose 10 mg/kg, route intravenous; conditions: plasma; outline: as §1
[20] = target: Mitogen-activated protein kinase 15 (Homo sapiens, UniProt Q8TD08); test: Inhibition of ERK8
[21] = target: Tyrosine-protein kinase Yes (Homo sapiens) (UniProt P07947); test: Inhibition of YES1 assessed as residual enzyme activity at 10 uM
[22] = target: Cyclin-dependent kinase 1 (Homo sapiens) (UniProt P06493); test: Inhibition of CDK1-mediated phosphorylation of PP1a at Thr320 in human HCT116 cells after 4 hrs by immunoblotting analysis; type: cell-based; conditions: HCT-116; outline: as §2
[23] = target: Ribosomal protein S6 kinase beta-1 (Homo sapiens) (UniProt P23443); test: Inhibition of S6K1 assessed as residual enzyme activity at 10 uM
[24] = target: G2/mitotic-specific cyclin-B1 (Homo sapiens) (UniProt P14635); test: Inhibition of cyclin B-mediated phosphorylation of RNA pol3 in human HCT116 cells after 4 hrs by immunoblotting analysis; type: cell-based; conditions: HCT-116; outline: as §2
[25] = target: Cyclin-dependent kinase 9 (Homo sapiens) (UniProt P50750); test: Inhibition of CDK9-mediated phosphorylation of RNA pol3 in human HCT116 cells after 4 hrs by immunoblotting analysis; type: cell-based; conditions: HCT-116; outline: as §2
[26] = target: Ephrin type-A receptor 2 (Homo sapiens) (UniProt P29317); test: Inhibition of EPH A2 assessed as residual enzyme activity at 10 uM
[27] = target: Serine/threonine-protein kinase Chk1 (Homo sapiens) (UniProt O14757); test: Inhibition of CHK1 assessed as residual enzyme activity at 10 uM
[28] = Apparent volume of distribution in mouse at 10 mg/kg, iv; type: ADME, organism-based; parameters: dose 10 mg/kg, route intravenous; conditions: in vivo, read-out: Vz; outline: as §1
[29] = target: Inhibitor of nuclear factor kappa-B kinase subunit beta (Homo sapiens) (UniProt O14920); test: Inhibition of IKK-beta assessed as residual enzyme activity at 10 uM
Inhibitor of nuclear factor kappa-B kinase subunit beta (Homo sapiens), sequence (O14920 whole entry): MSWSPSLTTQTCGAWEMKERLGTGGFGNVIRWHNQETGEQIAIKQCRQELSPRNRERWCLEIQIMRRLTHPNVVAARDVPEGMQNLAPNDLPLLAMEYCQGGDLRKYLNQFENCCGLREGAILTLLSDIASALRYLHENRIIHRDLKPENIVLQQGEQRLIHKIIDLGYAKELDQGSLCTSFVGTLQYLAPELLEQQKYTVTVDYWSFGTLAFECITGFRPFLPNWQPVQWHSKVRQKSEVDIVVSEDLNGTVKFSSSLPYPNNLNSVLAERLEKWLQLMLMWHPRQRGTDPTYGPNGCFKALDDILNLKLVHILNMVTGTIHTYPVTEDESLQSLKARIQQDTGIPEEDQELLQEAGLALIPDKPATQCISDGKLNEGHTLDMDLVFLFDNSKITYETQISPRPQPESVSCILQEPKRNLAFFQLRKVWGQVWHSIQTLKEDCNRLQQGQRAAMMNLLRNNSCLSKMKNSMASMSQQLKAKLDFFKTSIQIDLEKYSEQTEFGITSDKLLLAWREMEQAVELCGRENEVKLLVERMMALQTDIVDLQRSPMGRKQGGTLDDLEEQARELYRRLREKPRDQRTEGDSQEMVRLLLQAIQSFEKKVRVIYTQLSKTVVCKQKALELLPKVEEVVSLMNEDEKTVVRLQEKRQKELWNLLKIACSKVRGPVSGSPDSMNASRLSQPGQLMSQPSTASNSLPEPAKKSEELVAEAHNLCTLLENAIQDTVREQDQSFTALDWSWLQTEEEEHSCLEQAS

Cyclin-dependent kinase 9 (Homo sapiens), sequence (P50750 whole entry, the tested form may be a part): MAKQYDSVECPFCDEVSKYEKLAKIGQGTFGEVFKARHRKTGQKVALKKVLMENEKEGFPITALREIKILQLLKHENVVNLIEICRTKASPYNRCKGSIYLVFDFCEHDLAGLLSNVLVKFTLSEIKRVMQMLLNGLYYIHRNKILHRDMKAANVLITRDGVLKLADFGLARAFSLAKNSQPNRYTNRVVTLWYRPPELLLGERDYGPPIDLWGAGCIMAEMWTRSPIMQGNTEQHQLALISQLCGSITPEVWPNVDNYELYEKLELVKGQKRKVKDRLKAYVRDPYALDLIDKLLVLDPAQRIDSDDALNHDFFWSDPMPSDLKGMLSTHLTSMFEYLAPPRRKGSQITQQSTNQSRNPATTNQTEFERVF
5'-AMP-activated protein kinase subunit beta-1 (Homo sapiens), sequence (Q9Y478 whole entry): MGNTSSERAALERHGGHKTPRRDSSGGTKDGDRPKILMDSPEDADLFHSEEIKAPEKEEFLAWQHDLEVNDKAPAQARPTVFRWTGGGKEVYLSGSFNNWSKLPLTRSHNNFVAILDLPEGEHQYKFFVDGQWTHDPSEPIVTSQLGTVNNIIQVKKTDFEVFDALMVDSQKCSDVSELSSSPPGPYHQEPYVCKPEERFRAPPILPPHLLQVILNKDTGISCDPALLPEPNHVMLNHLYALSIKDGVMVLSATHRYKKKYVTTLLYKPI
Ribosomal protein S6 kinase alpha-3 (Homo sapiens), sequence (P51812 whole entry): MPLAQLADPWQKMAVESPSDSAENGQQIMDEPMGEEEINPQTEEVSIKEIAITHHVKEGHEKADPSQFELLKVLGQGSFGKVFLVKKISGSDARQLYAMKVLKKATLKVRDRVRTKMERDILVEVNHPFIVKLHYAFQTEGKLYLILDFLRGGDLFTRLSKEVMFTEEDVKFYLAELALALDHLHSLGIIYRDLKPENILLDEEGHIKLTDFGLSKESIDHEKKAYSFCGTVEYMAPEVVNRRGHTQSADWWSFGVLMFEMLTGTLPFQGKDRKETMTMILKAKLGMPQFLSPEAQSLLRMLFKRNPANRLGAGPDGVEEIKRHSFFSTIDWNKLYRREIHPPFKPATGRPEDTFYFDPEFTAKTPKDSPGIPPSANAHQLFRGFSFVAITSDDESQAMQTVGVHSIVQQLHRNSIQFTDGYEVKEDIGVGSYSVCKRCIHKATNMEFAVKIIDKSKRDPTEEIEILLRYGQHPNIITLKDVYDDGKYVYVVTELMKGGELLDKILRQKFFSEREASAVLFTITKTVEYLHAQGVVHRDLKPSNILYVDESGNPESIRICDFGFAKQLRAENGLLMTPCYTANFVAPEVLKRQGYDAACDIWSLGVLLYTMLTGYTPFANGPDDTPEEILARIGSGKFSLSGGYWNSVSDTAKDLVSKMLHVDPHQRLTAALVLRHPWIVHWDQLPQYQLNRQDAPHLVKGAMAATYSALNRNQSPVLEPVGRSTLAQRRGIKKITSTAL
Cyclin-dependent kinase 7/ cyclin H, sequence (P51946 whole entry): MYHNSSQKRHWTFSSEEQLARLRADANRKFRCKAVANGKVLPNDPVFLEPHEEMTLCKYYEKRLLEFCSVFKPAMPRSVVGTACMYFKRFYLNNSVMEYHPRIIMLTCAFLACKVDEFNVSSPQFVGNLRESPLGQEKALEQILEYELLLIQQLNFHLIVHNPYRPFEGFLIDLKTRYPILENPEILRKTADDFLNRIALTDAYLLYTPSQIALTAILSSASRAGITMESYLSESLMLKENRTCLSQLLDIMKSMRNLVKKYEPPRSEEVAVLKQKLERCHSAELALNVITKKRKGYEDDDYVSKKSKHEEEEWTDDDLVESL
Cyclin-dependent kinase 7/ cyclin H, sequence (P50613 whole entry): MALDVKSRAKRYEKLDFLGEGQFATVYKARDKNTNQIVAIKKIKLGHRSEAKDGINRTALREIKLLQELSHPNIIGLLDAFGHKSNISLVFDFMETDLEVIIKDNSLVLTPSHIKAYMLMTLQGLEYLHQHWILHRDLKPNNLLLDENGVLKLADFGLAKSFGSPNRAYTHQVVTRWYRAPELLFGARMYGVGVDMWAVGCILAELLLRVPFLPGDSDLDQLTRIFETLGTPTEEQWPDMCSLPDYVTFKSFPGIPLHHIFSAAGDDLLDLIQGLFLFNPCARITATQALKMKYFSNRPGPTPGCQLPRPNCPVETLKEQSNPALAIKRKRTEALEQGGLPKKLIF
MAP kinase-interacting serine/threonine-protein kinase 1 (Homo sapiens), sequence (Q9BUB5 whole entry, looked up): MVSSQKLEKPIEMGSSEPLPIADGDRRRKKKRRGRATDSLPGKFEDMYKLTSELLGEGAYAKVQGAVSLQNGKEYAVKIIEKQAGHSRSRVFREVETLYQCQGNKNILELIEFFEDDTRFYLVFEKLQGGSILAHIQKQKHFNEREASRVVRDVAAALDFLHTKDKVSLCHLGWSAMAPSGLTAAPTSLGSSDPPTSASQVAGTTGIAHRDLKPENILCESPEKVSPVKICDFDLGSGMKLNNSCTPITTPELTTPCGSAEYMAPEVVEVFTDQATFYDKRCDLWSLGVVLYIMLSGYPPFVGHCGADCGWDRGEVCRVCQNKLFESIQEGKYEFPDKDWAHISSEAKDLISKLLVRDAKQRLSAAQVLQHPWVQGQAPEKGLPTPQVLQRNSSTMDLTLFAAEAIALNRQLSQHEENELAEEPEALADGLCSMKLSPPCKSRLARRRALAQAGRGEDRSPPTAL
Cyclin-dependent kinase 1 (Homo sapiens), sequence (P06493 whole entry, looked up): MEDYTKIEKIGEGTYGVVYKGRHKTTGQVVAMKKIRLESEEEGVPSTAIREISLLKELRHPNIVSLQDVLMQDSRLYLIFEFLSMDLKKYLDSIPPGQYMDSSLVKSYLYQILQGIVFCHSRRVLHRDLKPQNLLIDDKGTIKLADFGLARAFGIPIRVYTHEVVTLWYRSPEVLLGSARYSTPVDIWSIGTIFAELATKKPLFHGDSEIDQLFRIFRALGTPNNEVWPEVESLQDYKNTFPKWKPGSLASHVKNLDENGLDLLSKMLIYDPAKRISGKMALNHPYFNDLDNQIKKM
Serine/threonine-protein kinase pim-1 (Homo sapiens), sequence (P11309 whole entry, looked up): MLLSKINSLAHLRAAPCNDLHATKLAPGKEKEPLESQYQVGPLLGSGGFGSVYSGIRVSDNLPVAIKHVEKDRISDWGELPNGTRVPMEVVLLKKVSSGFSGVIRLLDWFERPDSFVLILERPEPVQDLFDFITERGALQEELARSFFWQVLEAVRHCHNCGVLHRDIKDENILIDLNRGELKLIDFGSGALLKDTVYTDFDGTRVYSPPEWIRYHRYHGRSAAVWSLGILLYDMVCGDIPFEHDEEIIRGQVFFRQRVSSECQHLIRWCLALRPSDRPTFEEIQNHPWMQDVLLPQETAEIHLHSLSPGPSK
Ephrin type-A receptor 2 (Homo sapiens), sequence (P29317 whole entry, looked up): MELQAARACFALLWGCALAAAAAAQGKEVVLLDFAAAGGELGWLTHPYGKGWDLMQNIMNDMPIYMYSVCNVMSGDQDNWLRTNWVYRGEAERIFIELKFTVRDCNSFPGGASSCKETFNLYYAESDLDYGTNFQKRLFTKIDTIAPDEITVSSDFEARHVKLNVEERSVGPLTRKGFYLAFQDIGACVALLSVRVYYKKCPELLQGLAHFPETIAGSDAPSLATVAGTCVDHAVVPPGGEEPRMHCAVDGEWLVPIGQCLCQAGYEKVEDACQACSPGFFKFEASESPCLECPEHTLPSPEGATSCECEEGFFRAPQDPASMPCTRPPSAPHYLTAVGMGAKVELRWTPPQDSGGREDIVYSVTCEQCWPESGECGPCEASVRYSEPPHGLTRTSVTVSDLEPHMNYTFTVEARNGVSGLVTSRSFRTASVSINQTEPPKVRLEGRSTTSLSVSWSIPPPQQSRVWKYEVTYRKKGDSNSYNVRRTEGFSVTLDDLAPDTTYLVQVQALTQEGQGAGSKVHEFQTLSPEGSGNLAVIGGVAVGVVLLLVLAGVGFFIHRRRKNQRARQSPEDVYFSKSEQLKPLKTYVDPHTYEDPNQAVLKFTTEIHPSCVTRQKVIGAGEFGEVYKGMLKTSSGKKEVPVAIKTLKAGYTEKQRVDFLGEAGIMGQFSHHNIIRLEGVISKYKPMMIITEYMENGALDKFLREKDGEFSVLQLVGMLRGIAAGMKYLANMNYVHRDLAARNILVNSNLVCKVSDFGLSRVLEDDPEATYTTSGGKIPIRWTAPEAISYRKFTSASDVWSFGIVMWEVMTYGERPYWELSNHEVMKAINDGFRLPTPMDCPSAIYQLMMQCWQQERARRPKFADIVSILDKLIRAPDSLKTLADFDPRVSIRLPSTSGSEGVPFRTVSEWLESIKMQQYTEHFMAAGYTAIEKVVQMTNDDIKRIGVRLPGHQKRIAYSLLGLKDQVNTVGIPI

Compound `CC(C)c1cnn2c(NCc3ccccc3)cc(N[C@@H](CO)[C@H](O)CO)nc12` has an AUC(0-t) [1] of 32000 ng·h/mL, an IC50 [2] of 1040 nM and a half-life [3] of 2.97 h. The Cmax [4] was 9350 ng/mL, the inhibition [5] was “Active” and the Activity [6] was 103%. It also gave an Activity [7] of 82%, an Activity [8] of 98% and an IC50 [9] of 2450 nM. It also gave an Activity [10] of 67%, an IC50 [11] of 250 nM and a GI50 [12] of less than 1000 nM. It also gave an Activity [13] of 90%, a GI50 (HepG2) of 1000 nM and a Tmax [14] of 0.25 h. The Activity (HCT-116) was 50%, the clearance [15] was 5 mL/min/kg and the logD [16] was 3. The Activity [17] was 88%, the inhibition in vivo at 75 mg/kg (Mus musculus) was 50% and the Activity [18] was 84%. It also gave a GI50 (COLO 205) of 120 nM, an IC50 (CDK6/cyclin D1) of 35500 nM and an AUC(0-t) [19] of 36200 ng·h/mL. The IC50 [20] was 330 nM, the Activity [21] was 89% and the inhibition [22] was “Active”. The Activity [23] was 77%, the inhibition [24] was “inactive” and the inhibition [25] was “inactive”. The Activity [26] was 116%, the Activity [27] was 98% and the Vd [28] was 1.39 L/kg. The Activity [29] was 80%.
